Reference: ChEMBL document CHEMBL3817736, “Discovery of Bifunctional Oncogenic Target Inhibitors against Allosteric Mitogen-Activated Protein Kinase (MEK1) and Phosphatidylinositol 3-Kinase (PI3K)” (J Med Chem, 2016)
pIC50: −log10 of the molar value. Activity calls are given as the source filed them. The calls are words filed in the database; no cut-off is given here.

What was measured:
D54 [1] = experiment: Cytotoxic activity against human D54 cells assessed as reduction in cell viability incubated for 48 hrs by alamar blue assay; format: functional, cell-based
Outline: (§1)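 Cells grown in RPMI with 10% heat-inactivated FBS and 1% penicillin/streptomycin/glutamine at 37 °C, 5% CO2. Compounds made as 10 mM DMSO stocks, serially diluted in RPMI. Controls received media with 1% DMSO. Viability read by AlamarBlue fluorescence 48 h after dosing. Combination treatments used co-administered single agents.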

D54 [2] = experiment: Cytotoxic activity against human D54 cells assessed as reduction in cell viability incubated for 48 hrs in presence of PD0325901 by alamar blue assay; format: functional, cell-based; outline: as §1
A549 [3] = experiment: Cytotoxic activity against human A549 cells assessed as reduction in cell viability incubated for 48 hrs by alamar blue assay; format: functional, cell-based; outline: as §1
[4] = biological target: Dual specificity mitogen-activated protein kinase kinase 1 (Mus musculus, UniProt P31938); experiment: Inhibition of MEK1 in mouse C26 cells assessed as inhibition of ERK1/2 phosphorylation incubated for 1 hr by Western blotting; format: cell-based
Dual specificity mitogen-activated protein kinase kinase 1 (Mus musculus, UniProt P31938), sequence (P31938 whole entry): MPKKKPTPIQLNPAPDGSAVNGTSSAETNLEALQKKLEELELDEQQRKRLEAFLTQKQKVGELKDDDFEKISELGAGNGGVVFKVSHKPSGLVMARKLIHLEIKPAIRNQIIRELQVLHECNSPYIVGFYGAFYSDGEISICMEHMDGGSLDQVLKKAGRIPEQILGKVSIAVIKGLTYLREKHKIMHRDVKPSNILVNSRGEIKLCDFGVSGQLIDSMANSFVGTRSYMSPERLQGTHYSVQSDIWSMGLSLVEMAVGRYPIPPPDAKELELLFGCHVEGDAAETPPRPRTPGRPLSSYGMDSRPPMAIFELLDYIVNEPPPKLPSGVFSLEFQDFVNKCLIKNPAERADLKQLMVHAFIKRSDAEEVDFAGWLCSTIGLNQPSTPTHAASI

D54 [5] = experiment: Cytotoxic activity against human D54 cells assessed as reduction in cell viability incubated for 48 hrs in presence of ZSTK474 by alamar blue assay; format: functional, cell-based; outline: as §1
[6] = biological target: T1, Dual specificity mitogen-activated protein kinase kinase 1 (Homo sapiens, UniProt Q02750); experiment: Inhibition of MEK1 in human A549 cells assessed as inhibition of ERK1/2 phosphorylation at 1 to 25 uM incubated for 1 hr by Western blotting; format: cell-based
T1 sequence (Q02750 whole entry): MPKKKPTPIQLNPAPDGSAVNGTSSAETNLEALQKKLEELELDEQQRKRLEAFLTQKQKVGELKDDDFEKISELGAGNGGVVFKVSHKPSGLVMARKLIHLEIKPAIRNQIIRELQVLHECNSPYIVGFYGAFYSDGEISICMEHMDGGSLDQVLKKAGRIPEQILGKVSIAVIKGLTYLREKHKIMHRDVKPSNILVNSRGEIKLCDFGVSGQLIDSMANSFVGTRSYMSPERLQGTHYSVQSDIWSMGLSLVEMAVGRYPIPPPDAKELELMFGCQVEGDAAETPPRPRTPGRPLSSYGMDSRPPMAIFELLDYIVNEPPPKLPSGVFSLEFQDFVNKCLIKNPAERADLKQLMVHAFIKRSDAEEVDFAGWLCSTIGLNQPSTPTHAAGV
Outline: (§2)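 Cells seeded 24 h before treatment, then exposed to compounds for 1 h; DMSO vehicle control. Lysis in NP-40 buffer (1% NP40, 150 mM NaCl, 25 mM Tris pH 8.0) with protease and phosphatase inhibitors. Protein measured by Lowry. Equal protein run on 4-12% Bis-Tris gels and blotted. Probes: pERK1/2 (Thr202/Tyr204), pAKT (S473), total ERK/AKT, β-actin; ECL detection.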

[7] = Inhibition of PI3K (unknown origin) assessed as reduction in lipid kinase activity by fluorescence-based Adapta TR-FRET assay; design: species or system Homo sapiens
[8] = biological target: T1, Dual specificity mitogen-activated protein kinase kinase 1; experiment: Inhibition of MEK1 in human D54 cells assessed as inhibition of ERK1/2 phosphorylation at 1 to 25 uM incubated for 1 hr by Western blotting; format: cell-based; outline: as §2
Mus musculus [9] = experiment: In-vivo inhibition of MEK1 in human D54 cells xenografted nude Foxn1nu mouse assessed as reduction in tumor ERK1/2 phosphorylation dosed through oral gavage 2 hrs before mouse sacrifice by Western blot method; format: functional, organism-based
Outline: (§3)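 Five-week-old athymic nude Foxn1nu mice given s.c. flank injections of 1×10^6 cells in 50% RPMI/50% Matrigel (n=2 per tumor type). At about 150 mm³ tumor volume, mice were fasted 4 h, then dosed by oral gavage with 375 mg/kg in DMSO:HPBCD (3:2) or vehicle. Sacrifice at 2 h. Excised tumors analysed by western blot for pERK1/2 and pAKT.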

D54 [10] = experiment: Inhibition of PI3K in human D54 cells assessed as inhibition of AKT phosphorylation at 1 to 25 uM incubated for 1 hr by Western blotting; format: cell-based; outline: as §2
Mus musculus [11] = experiment: In-vivo inhibition of PI3K in human D54 cells xenografted nude Foxn1nu mouse assessed as reduction in tumor AKT phosphorylation dosed through oral gavage 2 hrs before mouse sacrifice by Western blot method; format: functional, organism-based; outline: as §3
Mus musculus [12] = experiment: In-vivo inhibition of MEK1 in human A549 cells xenografted nude Foxn1nu mouse assessed as reduction in tumor ERK1/2 phosphorylation dosed through oral gavage 2 hrs before mouse sacrifice by Western blot method; format: functional, organism-based; outline: as §3
A549 [13] = experiment: Inhibition of PI3K in human A549 cells assessed as inhibition of AKT phosphorylation at 1 to 25 uM incubated for 1 hr by Western blotting; format: cell-based; outline: as §2
Mus musculus [14] = experiment: In-vivo inhibition of PI3K in human A549 cells xenografted nude Foxn1nu mouse assessed as reduction in tumor AKT phosphorylation dosed through oral gavage 2 hrs before mouse sacrifice by Western blot method; format: functional, organism-based; outline: as §3
Mus musculus [15] = experiment: In-vivo inhibition of MEK1 in human D54 cells xenografted nude Foxn1nu mouse assessed as reduction in tumor ERK1/2 phosphorylation at 375 mg/kg, po dosed 2 hrs before mouse sacrifice by Western blot method; format: functional; outline: as §3
[16] = biological target: T1, Dual specificity mitogen-activated protein kinase kinase 1; experiment: Inhibition of purified MEK1 (unknown origin) assessed as reduction in phosphorylation of inactive Erk2 incubated for 30 mins by Kinase-Glo luminescent kinase assay
Mus musculus [17] = experiment: In-vivo inhibition of PI3K in human D54 cells xenografted nude Foxn1nu mouse assessed as reduction in tumor AKT phosphorylation at 375 mg/kg, po dosed 2 hrs before mouse sacrifice by Western blot method; format: functional; outline: as §3

Row | inhibition [6] | inhibition [8] | SMILES | inhibition (D54 [1]) | inhibition (A549 [3]) | inhibition (D54 [10]) | inhibition (A549 [13]) | other results
1 |  |  | FC(F)c1nc2ccccc2n1-c1nc(N2CCOCC2)nc(N2CCOCC2)n1 | Dose-dependent effect | Dose-dependent effect |  |  | Activity (D54 [2]): Active
2 |  |  | CNCCONC(=O)c1ccc(F)c(F)c1Nc1ccc(I)cc1F |  |  |  |  | pIC50 [4]: 7.70
3 |  |  | O=C(NOC[C@H](O)CO)c1ccc(F)c(F)c1Nc1ccc(I)cc1F | Dose-dependent effect | Dose-dependent effect |  |  | Activity (D54 [5]): Active
4 | Active | Active | O=C(NOCCNCCCCS(=O)(=O)N1CCN(c2nc(N3CCOCC3)nc(-n3c(C(F)F)nc4ccccc43)n2)CC1)c1ccc(F)c(F)c1Nc1ccc(I)cc1F | Dose-dependent effect | Dose-dependent effect |  |  | pIC50 [7]: 6.55
5 | Active | Active | O=C(NOCCNCCCCCC(=O)N1CCN(c2nc(N3CCOCC3)nc(-n3c(C(F)F)nc4ccccc43)n2)CC1)c1ccc(F)c(F)c1Nc1ccc(I)cc1F | Dose-dependent effect | Dose-dependent effect | Active | Active | inhibition (Mus musculus [9]): Active; inhibition (Mus musculus [11]): Active; inhibition (Mus musculus [12]): Active; inhibition (Mus musculus [14]): Active
6 | Active | Active | O=C(CNCCONC(=O)c1ccc(F)c(F)c1Nc1ccc(I)cc1F)NCCCCCC(=O)N1CCN(c2nc(N3CCOCC3)nc(-n3c(C(F)F)nc4ccccc43)n2)CC1 | Dose-dependent effect | Dose-dependent effect | Active | Active | 

Row | SMILES | inhibition [6] | inhibition [8] | inhibition (D54 [1]) | inhibition (A549 [3]) | inhibition (D54 [10]) | inhibition (A549 [13]) | other results
7 | O=C(NOCCOCCOCCOCCN1CCN(c2nc(N3CCOCC3)nc(-n3c(C(F)F)nc4ccccc43)n2)CC1)c1ccc(F)c(F)c1Nc1ccc(I)cc1F | Active | Active | Dose-dependent effect | Dose-dependent effect | Active | Active | inhibition in vivo at 375 mg/kg (Mus musculus [15]): 95%; pIC50 [16]: 10.82; inhibition in vivo at 375 mg/kg (Mus musculus [17]): 67%; pIC50 [7]: 6.72
